Laboratory results from ChEMBL document CHEMBL3091303, “1,3-Dialkyl-substituted tetrahydropyrimido[1,2-f]purine-2,4-diones as multiple target drugs for the potential treatment of neurodegenerative diseases” (Bioorg Med Chem, 2013).

Experiments:
[1] = molecular target: T1, Adenosine receptor A3 (Homo sapiens, UniProt P0DMS8); test: Displacement of [3H]PSB-11 from human adenosine A3 receptor expressed in CHO cells; assay type: cell-based
T1 sequence (P0DMS8 whole entry): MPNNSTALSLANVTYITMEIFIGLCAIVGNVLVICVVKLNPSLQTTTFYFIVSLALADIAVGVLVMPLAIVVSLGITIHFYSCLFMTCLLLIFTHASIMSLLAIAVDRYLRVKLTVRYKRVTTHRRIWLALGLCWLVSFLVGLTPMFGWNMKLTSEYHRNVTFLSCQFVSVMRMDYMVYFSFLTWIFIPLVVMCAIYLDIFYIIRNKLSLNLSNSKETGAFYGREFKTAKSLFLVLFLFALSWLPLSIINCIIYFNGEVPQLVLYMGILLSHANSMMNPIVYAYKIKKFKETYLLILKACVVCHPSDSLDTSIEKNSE

[2] = molecular target: T2, Adenosine receptor A2b (Homo sapiens, UniProt P29275); test: Displacement of [3H]PSB-603 from human adenosine A2B receptor
T2 sequence (P29275 whole entry): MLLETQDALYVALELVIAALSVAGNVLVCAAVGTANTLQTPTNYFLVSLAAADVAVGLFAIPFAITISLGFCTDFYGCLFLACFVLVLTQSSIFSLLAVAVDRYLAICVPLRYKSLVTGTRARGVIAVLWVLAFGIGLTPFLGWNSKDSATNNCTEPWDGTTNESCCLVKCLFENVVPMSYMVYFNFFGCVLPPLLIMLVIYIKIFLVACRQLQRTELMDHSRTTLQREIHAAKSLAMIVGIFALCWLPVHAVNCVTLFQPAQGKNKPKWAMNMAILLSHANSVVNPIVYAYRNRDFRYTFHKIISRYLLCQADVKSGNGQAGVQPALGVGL

[3] = molecular target: T3, Amine oxidase [flavin-containing] B (Homo sapiens, UniProt P27338); test: Inhibition of human MAO-B
T3 sequence (P27338 whole entry): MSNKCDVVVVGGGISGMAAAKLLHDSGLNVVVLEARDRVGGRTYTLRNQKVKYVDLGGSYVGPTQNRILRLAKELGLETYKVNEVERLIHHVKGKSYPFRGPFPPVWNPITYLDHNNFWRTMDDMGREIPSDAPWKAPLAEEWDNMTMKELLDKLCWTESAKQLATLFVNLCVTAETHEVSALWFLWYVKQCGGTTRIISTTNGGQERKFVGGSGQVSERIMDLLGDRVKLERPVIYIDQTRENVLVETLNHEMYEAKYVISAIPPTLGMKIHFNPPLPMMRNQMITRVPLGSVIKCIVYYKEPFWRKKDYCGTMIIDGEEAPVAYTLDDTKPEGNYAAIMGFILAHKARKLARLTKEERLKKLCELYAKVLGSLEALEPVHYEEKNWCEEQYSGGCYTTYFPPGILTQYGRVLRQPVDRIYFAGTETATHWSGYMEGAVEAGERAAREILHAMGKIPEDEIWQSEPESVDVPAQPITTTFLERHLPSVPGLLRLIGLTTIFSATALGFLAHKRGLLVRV

[4] = molecular target: T4, Adenosine receptor A1 (Rattus norvegicus) (UniProt P25099); test: Displacement of [3H]CCPA from adenosine A1 receptor in rat brain cortex relative to control; assay type: tissue-based; set-up: concentration or dose not given beside the values; conditions: concentration not given here
T4 sequence (whole entry): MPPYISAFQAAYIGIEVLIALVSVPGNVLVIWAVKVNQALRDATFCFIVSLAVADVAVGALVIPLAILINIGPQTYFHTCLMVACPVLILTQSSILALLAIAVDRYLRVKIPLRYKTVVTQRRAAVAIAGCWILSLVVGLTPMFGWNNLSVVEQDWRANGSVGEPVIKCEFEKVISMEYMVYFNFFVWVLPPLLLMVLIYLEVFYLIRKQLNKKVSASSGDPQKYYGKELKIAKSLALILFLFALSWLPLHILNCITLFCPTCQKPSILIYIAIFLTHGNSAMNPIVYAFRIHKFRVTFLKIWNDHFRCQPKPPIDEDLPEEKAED
Procedure, shortened: (§1)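 Radioligand binding to rat A1 receptors in rat brain cortical membrane preparations. Values are given as Ki, or as % inhibition of radioligand binding at the indicated concentration.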

[5] = molecular target: T5, Adenosine receptor A2b (Homo sapiens) (UniProt P29275); test: Displacement of [3H]PSB-603 from human adenosine A2B receptor relative to control; set-up: concentration or dose not given beside the values; conditions: concentration not given here
T5 sequence (whole entry): T2 sequence (P29275 whole entry)

[6] = molecular target: T6, MAO-B (amine oxidase [flavin-containing] B) (Homo sapiens, UniProt P27338); test: Inhibition of human MAO-B at 10 uM relative to control
T6 sequence (P27338 whole entry): T3 sequence (P27338 whole entry)
Procedure, shortened: (§2)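 Human MAO-A and MAO-B inhibition, screened first at a test concentration of 10 µM.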

[7] = molecular target: Adenosine receptor A2a (Rattus norvegicus, UniProt P30543); test: Displacement of [3H]MSX-2 from adenosine A2A receptor in rat brain striatum; assay type: tissue-based
[8] = molecular target: Adenosine receptor A2a (Rattus norvegicus) (UniProt P30543); test: Displacement of [3H]MSX-2 from adenosine A2A receptor in rat brain striatum relative to control; assay type: tissue-based; set-up: concentration or dose not given beside the values; conditions: concentration not given here
Procedure, shortened: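 Radioligand binding to rat A2A receptors in rat brain striatal membrane preparations, reported as % inhibition of radioligand binding at the indicated concentration.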

[9] = molecular target: T7, Adenosine receptor A1 (Rattus norvegicus, UniProt P25099); test: Displacement of [3H]CCPA from adenosine A1 receptor in rat brain cortex; assay type: tissue-based; procedure, shortened: as §1
T7 sequence (P25099 whole entry): T4 sequence (whole entry)

[10] = molecular target: T8, Adenosine receptor A3 (Homo sapiens) (UniProt P0DMS8); test: Displacement of [3H]PSB-11 from human adenosine A3 receptor expressed in CHO cells relative to control; assay type: cell-based; set-up: concentration or dose not given beside the values; conditions: concentration not given here
T8 sequence (whole entry): T1 sequence (P0DMS8 whole entry)

[11] = molecular target: T9, MAO-A (amine oxidase [flavin-containing] A) (Homo sapiens, UniProt P21397); test: Inhibition of human MAO-A at 10 uM relative to control; procedure, shortened: as §2
T9 sequence (P21397 whole entry): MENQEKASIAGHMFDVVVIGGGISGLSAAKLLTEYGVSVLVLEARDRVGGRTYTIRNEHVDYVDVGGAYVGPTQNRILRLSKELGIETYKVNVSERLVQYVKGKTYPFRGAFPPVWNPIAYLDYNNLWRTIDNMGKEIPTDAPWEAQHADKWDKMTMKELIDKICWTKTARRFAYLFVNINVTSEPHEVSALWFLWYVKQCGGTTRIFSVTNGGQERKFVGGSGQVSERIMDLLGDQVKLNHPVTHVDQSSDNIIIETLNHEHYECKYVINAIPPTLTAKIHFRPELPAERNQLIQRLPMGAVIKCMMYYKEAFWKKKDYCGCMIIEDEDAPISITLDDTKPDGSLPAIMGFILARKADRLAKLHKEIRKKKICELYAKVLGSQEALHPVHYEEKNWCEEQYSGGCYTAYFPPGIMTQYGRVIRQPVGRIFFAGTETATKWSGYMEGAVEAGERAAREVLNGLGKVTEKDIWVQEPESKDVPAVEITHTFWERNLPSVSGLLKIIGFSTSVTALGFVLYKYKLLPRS

[12] = molecular target: T10, Amine oxidase [flavin-containing] A (Homo sapiens, UniProt P21397); test: Inhibition of human MAO-A; procedure, shortened: as §2
T10 sequence (P21397 whole entry): T9 sequence (P21397 whole entry)

[13] = molecular target: Adenosine receptor A2a (Homo sapiens, UniProt P29274); test: Displacement of [3H]MSX-2 from human adenosine A2A receptor expressed in CHO cells; assay type: cell-based
Procedure, shortened: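 Radioligand binding to human receptors recombinantly expressed in Chinese hamster ovary (CHO) cells. Results are Ki, or % inhibition of radioligand binding at the indicated concentration.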

Sequence of Adenosine receptor A2a (Homo sapiens, UniProt P29274) (P29274 whole entry): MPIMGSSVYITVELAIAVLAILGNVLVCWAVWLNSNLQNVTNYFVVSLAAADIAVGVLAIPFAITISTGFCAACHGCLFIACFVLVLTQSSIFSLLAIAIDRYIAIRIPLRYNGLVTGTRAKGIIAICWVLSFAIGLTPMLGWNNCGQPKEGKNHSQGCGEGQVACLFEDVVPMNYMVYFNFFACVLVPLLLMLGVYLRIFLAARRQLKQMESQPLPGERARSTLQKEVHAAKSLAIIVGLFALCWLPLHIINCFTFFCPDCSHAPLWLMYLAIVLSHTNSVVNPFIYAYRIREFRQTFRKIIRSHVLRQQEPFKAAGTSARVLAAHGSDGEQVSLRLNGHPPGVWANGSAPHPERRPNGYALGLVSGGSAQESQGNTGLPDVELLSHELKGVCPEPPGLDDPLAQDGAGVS
Sequence of Adenosine receptor A2a (Rattus norvegicus) (P30543 whole entry): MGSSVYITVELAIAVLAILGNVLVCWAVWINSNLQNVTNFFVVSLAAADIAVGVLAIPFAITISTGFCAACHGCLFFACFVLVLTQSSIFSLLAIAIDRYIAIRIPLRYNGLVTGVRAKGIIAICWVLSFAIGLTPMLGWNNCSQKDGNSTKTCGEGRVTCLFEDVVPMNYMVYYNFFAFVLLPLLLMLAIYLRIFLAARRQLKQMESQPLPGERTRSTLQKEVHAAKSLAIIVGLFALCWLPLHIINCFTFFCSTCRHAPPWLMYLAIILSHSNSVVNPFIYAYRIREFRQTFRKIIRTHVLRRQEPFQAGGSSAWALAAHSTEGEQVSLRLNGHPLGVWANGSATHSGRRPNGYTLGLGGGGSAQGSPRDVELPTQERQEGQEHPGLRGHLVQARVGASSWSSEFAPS
Sequence of Adenosine receptor A2a (Rattus norvegicus, UniProt P30543) (P30543 whole entry): as above

SMILES	Ki [1] [µM]	Ki [2] [µM]	IC50 [3] [µM]	inhibition [4] [%]	inhibition [5] [%]	inhibition at 10 µM [6] [%]	Ki [7] [µM]	inhibition [8] [%]	Ki [9] [µM]	inhibition [10] [%]	inhibition at 10 µM [11] [%]	IC50 [12] [µM]	Ki [13] [µM]
CCCn1c(=O)c2c(nc3n2CCCN3CC(=O)N2CCN(Cc3ccc(OC)cc3)CC2)n(CCC)c1=O	1.6	> 1	> 10	18	4	30	> 10	33	> 1.5				
COc1ccc(CN2CCN(C(=O)CN3CCCn4c3nc3c4c(=O)n(C)c(=O)n3C)CC2)cc1	> 10	> 1	> 10	0	-8	30	> 10	41	> 1.5	15			
CCCn1c(=O)c2c(nc3n2CCCN3CCC(=O)N2CCN(Cc3ccc(Cl)cc3)CC2)n(CCC)c1=O	> 1	> 1	3.6	8	-4		> 10	40	> 1.5	23	1	> 10	
CCCn1c(=O)c2c(nc3n2CCCN3CC(=O)N2CCN(c3ccccc3)CC2)n(CCC)c1=O	2.45	> 1	10	18	6	46	> 10	27	> 1.5				
Cn1c(=O)c2c(nc3n2CCCN3CC(=O)N2CCN(Cc3ccc(C(F)(F)F)cc3)CC2)n(C)c1=O	> 10	> 1	3.48	2	2		> 10	27	> 1.5	36	6	> 10	
CCn1c(=O)c2c(nc3n2CCCN3CCN2CCCCC2)n(CC)c1=O	> 1	> 0.3	> 10		2	34	> 10	44	1.07	13			
CCCn1c(=O)c2c(nc3n2CCCN3CC(=O)N2CCN(c3ccc(Cl)cc3)CC2)n(CCC)c1=O	0.762	> 1	10	19	7	52	> 10	36	> 1.5		-2	> 10	
Cn1c(=O)c2c(nc3n2CCCN3CC(=O)N2CCN(c3ccccc3)CC2)n(C)c1=O	> 10	> 1	10	3		40	> 10	40	> 1.5	32	1	> 10	
Cn1c(=O)c2c(nc3n2CCCN3c2cc(Cl)cc(Cl)c2)n(C)c1=O	> 10	> 1	> 10	21	11	58	5.54		> 10	21			4.61
CCCn1c(=O)c2c(nc3n2CCCN3CCC(=O)N2CCN(c3ccccc3)CC2)n(CCC)c1=O	> 1	> 1	> 10	5	-5	30	> 10	14	> 1.5	21			
CCn1c(=O)c2c(nc3n2CCCN3CCc2ccc(OC)cc2)n(CC)c1=O	6.32	> 1	4.76	20	29		0.624		> 10		2	> 10	2.53
C#CCn1c(=O)c2c(nc3n2CCCN3C2CCN(Cc3ccccc3)CC2)n(C)c1=O	> 1	> 1	> 10	32	-2	22	2.47		> 10	3			0.628
